These results are taken from the array DNA melting data of Ke et al. (doi:10.1101/2024.01.08.574731).

Series [1] in a line: melting temperature; fluorescence melt of hairpins on a sequencing array, two-state fit, raised by 9.35 °C to match UV melts. The settings on record: sodium 0.088 M. Summed up: (§1)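 Bootstrapped two-state fits yielded melting temperature and folding enthalpy for library hairpins. Cy3 fluorescence, with annealed Cy3 and quencher oligos, was imaged on a sequenced MiSeq flow cell in 50 mM Na-HEPES pH 8.0, 25 mM NaCl in 2.5 °C steps up to 60 °C, and normalised to pre-quench Cy3 and to control constructs. Four replicates were combined by inverse variance, and fitted temperatures were raised by 9.35 °C to match UV melts.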

Series [2] is described as follows: folding enthalpy; higher = less favourable; fluorescence melt of hairpins on a sequencing array, two-state fit. The settings on record: sodium 0.088 M. Summed up:
as §1

Turning to GCGTTGGGACGC ((((....)))), the Tm in series [1] was 55.2 °C. The folding enthalpy in series [2] was -24.9 kcal/mol.
The matching figures for GCGTTTATACGC ((((....)))): 55.7 °C and -27.7 kcal/mol.
Turning to GCGTTTCGAAAGAAGCGC (((.(((....))).))), the Tm in series [1] was 63.1 °C. In addition, the folding enthalpy in series [2] was -37.9 kcal/mol.
For GCGTTTCTACGC ((((....)))), in that order: 53.8 °C and -23.3 kcal/mol.
Take GCGTTTGAAAAAACGC ((((((....)))))): in series [1], the Tm worked out at 65.9 °C. In addition, in series [2], the folding enthalpy was -32.1 kcal/mol.
For GCGTTTGACGC ((((...)))), in that order: 57.1 °C and -18.3 kcal/mol.
Regarding GCGTTTGGAAACAGATGC ((.(.((....)).).)), the Tm in series [1] came out at 30.1 °C. In series [2], the folding enthalpy is -17.6 kcal/mol.
The matching figures for GCGTTTGGAAACGAATGC ((.((.(....).)).)): 36 °C and -25.5 kcal/mol.
The matching figures for GCGTTTTCACGC ((((....)))): 54.2 °C and -24.6 kcal/mol.
For GCGTTTTTACGC ((((....)))), in that order: 55.2 °C and -26.9 kcal/mol.
Take GCTAAACGAAAGTTCAGC (((.(((....))).))): the Tm in series [1] is 41.4 °C. In addition, the folding enthalpy in series [2] was -28.7 kcal/mol.
For GCTAAAGGAAACCTTAGC (((((.(....).))))), the Tm in series [1] stood at 37.1 °C. The folding enthalpy in series [2] was -25.8 kcal/mol.
In the case of GCTAAAGGAAACTTTAGC (((((((....))))))), in series [1], the Tm amounted to 53.7 °C. Moreover, the folding enthalpy in series [2] is -37.4 kcal/mol.
For GCTAACGAAAGTTAGC ((((((....)))))), in that order: 66.8 °C and -35.1 kcal/mol.
On to GCTAACGAAAGTTCTAGC ((((((....)))..))), for which, in series [1], the Tm was 28.8 °C. Besides, the folding enthalpy in series [2] is -11.4 kcal/mol.
For GCTAACGAAAGTTTAAGC ((((((....)))..))), in that order: 35.5 °C and -19 kcal/mol.
In the case of GCTAACGAAAGTTTAGC ((((((....))).))), the Tm in series [1] worked out at 46.9 °C. The folding enthalpy in series [2] is -24.2 kcal/mol.
The matching figures for GCTAACGGAAACATTAGC (((((.(....).))))): 32.9 °C and -23.1 kcal/mol.
The matching figures for GCTAAGCGAAAGCATGGC ((.(.((....)).).)): 39.7 °C and -20.1 kcal/mol.
The matching figures for GCTAAGCGAAAGCCTCGC ((.(.((....)).).)): 29 °C and -10.7 kcal/mol.
On to GCTAAGCGAAAGCCTTGC ((.(.((....)).).)), for which the Tm in series [1] was 34.6 °C. Moreover, in series [2], the folding enthalpy is -13.1 kcal/mol.
With GCTAAGCGAAAGCGAAGC (((..((....))..))), the Tm in series [1] was found to be 63 °C. For the same sequence, in series [2], the folding enthalpy was -26.7 kcal/mol.
The matching figures for GCTAAGCGAAAGCGGAGC (((..((....))..))): 57.2 °C and -20.3 kcal/mol.
As for GCTAAGCGAAAGCGTGGC ((.(.((....)).).)), the Tm in series [1] is 57.1 °C. Also, the folding enthalpy in series [2] is -16.1 kcal/mol.
For GCTAAGCGAAAGCTCGGC ((..(((....)))..)), in that order: 39.7 °C and -19.7 kcal/mol.
For the sequence GCTAAGCGAAAGCTCTGC ((..(((....)))..)), in series [1], the Tm is 31.4 °C. Further, the folding enthalpy in series [2] was -15.8 kcal/mol.
Regarding GCTAAGCGAAAGCTGCGC ((..(((....)))..)), the Tm in series [1] worked out at 58.3 °C. In addition, the folding enthalpy in series [2] is -21.1 kcal/mol.
For GCTAAGCGAAAGCTGGGC ((..(((....)))..)), in that order: 52.9 °C and -17.7 kcal/mol.
For GCTAAGGGAAACCTTGGC ((.((((....)))).)), the Tm in series [1] turned out to be 47.6 °C. In addition, in series [2], the folding enthalpy is -29.4 kcal/mol.
For GCTAAGGGAAACTTTAGC (((((.(....).))))), in that order: 37.9 °C and -21.1 kcal/mol.
On to GCTACAACGAAAGTTAGC (((..(((....)))))), for which the Tm in series [1] came to 33.4 °C. Also, the folding enthalpy in series [2] was -18.6 kcal/mol.
The matching figures for GCTACACCGAAAGGTAGC (((..(((....)))))): 47.1 °C and -22.7 kcal/mol.
For the sequence GCTACAGAAATGTAGC ((((((....)))))), in series [1], the Tm was 55.4 °C. Moreover, in series [2], the folding enthalpy is -33.1 kcal/mol.
For the sequence GCTACAGCGAAAGCTAGC (((..(((....)))))), in series [1], the Tm amounted to 44.5 °C. For the same sequence, in series [2], the folding enthalpy was -16.3 kcal/mol.
The matching figures for GCTACAGGAAACTGCAGC (((.(((....))).))): 44.5 °C and -28.3 kcal/mol.
The matching figures for GCTACCACGAAAGTGAGC (((..(((....)))))): 33.3 °C and -15.3 kcal/mol.
For GCTACCGGAAACGACAGC (((..((....))..))), in that order: 27.5 °C and -15.8 kcal/mol.
